According to ChEMBL document CHEMBL2046412, “Xanthine oxidase inhibitory activity of constituents of Cinnamomum cassia twigs” (Bioorg Med Chem Lett, 2012):

Experiments:
[1] = target: T1, Xanthine dehydrogenase/oxidase (Homo sapiens, UniProt P47989); test: Inhibition of xanthine oxidase- mediated uric acid formation at 50 ug/mL after 5 mins by spectrophotometry
[2] = target: T1, Xanthine dehydrogenase/oxidase; test: Inhibition of xanthine oxidase- mediated uric acid formation after 5 mins by spectrophotometry
Summary of the method: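 Inhibition was taken relative to uric acid formed in the uninhibited control, and IC50 was derived from the mean of triplicate measurements.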

T1 sequence (P47989 whole entry): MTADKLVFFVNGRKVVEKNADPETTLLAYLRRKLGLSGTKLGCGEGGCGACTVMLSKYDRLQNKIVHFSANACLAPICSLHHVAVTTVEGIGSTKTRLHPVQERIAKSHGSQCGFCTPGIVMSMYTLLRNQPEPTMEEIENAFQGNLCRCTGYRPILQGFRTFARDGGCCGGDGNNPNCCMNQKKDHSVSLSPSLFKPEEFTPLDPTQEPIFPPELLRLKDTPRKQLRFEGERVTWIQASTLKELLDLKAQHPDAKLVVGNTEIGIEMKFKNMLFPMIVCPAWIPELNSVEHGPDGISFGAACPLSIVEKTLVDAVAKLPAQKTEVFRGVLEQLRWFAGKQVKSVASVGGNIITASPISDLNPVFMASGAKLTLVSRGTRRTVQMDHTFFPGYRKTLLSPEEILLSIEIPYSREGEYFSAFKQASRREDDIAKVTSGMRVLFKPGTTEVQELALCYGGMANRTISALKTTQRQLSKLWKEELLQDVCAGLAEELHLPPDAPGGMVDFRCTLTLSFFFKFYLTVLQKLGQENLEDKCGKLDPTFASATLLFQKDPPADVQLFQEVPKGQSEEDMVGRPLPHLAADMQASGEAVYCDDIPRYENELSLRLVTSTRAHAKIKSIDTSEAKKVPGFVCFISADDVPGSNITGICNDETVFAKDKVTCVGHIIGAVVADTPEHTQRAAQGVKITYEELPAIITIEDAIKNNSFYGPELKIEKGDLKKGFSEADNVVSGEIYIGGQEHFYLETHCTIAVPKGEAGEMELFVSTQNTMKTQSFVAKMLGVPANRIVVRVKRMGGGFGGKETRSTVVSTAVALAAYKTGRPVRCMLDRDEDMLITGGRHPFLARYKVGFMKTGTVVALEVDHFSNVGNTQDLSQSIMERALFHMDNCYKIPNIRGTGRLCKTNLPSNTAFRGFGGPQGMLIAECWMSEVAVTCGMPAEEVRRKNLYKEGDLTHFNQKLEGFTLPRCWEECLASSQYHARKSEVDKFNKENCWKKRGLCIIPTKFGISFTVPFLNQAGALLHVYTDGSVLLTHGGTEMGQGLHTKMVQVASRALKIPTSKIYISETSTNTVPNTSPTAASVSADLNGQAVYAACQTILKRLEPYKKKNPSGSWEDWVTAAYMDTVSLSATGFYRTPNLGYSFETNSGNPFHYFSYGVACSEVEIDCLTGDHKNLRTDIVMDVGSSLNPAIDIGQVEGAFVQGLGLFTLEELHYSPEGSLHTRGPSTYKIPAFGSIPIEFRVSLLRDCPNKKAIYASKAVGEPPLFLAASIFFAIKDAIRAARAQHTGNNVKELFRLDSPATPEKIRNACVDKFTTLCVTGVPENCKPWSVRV

| inhibition at 50 µg/mL [1] [%] | IC50 [2] [µM] | SMILES |
| --- | --- | --- |
| 95.8 | 85.1 | COc1ccccc1/C=C/C=O |
| 94.2 | 98.5 | O=C/C=C/c1ccccc1O [2-HYDROXYCINNAMALDEHYDE] |
| 22.2 | > 112 | COC(=O)c1cccc(O[C@@H]2O[C@H](CO[C@@H]3OC[C@](O)(CO)[C@H]3O)[C@@H](O)[C@H](O)[C@H]2O)c1 [CINNACASOLIDE A] |
| 35.4 | > 113 | OC/C=C/c1ccccc1O[C@@H]1O[C@H](CO[C@@H]2OC[C@](O)(CO)[C@H]2O)[C@@H](O)[C@H](O)[C@H]1O [CINNACASOLIDE B] |
| 28.2 | > 85.2 | COc1cc(O[C@@H]2O[C@H](CO)[C@@H](O)[C@H](O)[C@H]2O)ccc1Oc1ccc(O[C@@H]2O[C@H](CO)[C@@H](O)[C@H](O)[C@H]2O)c(OC)c1 [CINNACASOLIDE C] |
| 93.4 | 178 | O=C(O)/C=C/c1ccccc1 [CINNAMIC ACID] |
| 72.5 | 204 | COc1cc(/C=C/C=O)ccc1O [CONIFERYL ALDEHYDE] |
| 45.4 | > 152 | O=C(O)CCc1ccccc1O[C@@H]1O[C@H](CO)[C@@H](O)[C@H](O)[C@H]1O [DIHYDROMELILOTOSIDE] |
| 22.4 | > 146 | COC(=O)CCc1ccccc1O[C@@H]1O[C@H](CO)[C@@H](O)[C@H](O)[C@H]1O [METHYL DIHYDROMELILOTOSIDE] |
| 73.2 | 196 | O=C(O)/C=C/c1ccccc1O [O-COUMARIC ACID] |
| 18.7 | > 117 | O[C@@H]1[C@@H](O)[C@@H](OC/C=C/c2ccccc2)O[C@H](CO[C@@H]2OC[C@H](O)[C@H](O)[C@H]2O)[C@H]1O [ROSAVIN] |

| SMILES | inhibition at 50 µg/mL [1] [%] | IC50 [2] [µM] |
| --- | --- | --- |
| O=C/C=C/c1ccccc1 | 96.7 | 59 |
| OC/C=C/c1ccccc1 [CINNAMIC ALCOHOL] | 47.6 | > 373 |
